Measured values collected from several papers.
Compare with care: the assays were run in different laboratories.
Organism: Severe acute respiratory syndrome coronavirus 2

C=C(C)[C@]12C[C@@H](C)[C@@]34O[C@](Cc5ccccc5)(O[C@@H]1[C@@H]3C=C(COC(=O)Cc1ccc(O)c(OC)c1)C[C@]1(O)C(=O)C(C)=C[C@@H]41)O2
inhibition (viral replication, inhibitor; Vero C1008; 1 µM): 53.2%

O=C(O[C@@H]1Cc2c(O)cc(O)cc2O[C@@H]1c1cc(O)c(O)c(O)c1)c1cc(O)c(O)c(O)c1
inhibition (cytopathic effect; Vero C1008; 25 µM): 25%

O=C(CCCN1CCC(O)(c2ccc(Cl)cc2)CC1)c1ccc(F)cc1
inhibition (viral replication; Vero C1008; 50 µM): 3%

NS(=O)(=O)c1ccc(N2N=C(C(F)(F)F)CC2c2c[nH]c3cc(Cl)ccc23)cc1 (centres unmarked)
inhibition (viral replication, inhibitor; Vero C1008; 1 µM): 40.9%

CC1=C(C/C=C(\C)CC/C=C(\C)Cc2ccc(F)c3ccccc23)C(=O)c2ccccc2C1=O
inhibition (viral replication, inhibitor; VeroE6/TMPRSS2; 100 µM, 72 h): 43%

O=C(Nc1ccc(C(F)(F)F)cc1)c1cc(Cl)c(F)cc1O
inhibition (viral replication, inhibitor; Vero C1008; 1 µM): 90%

COc1c2ccoc2c(OCC=C(C)C)c2oc(=O)ccc12
inhibition (viral replication, inhibitor; Calu-3; 50 µM): 96%

CC1=C(C/C=C(\C)CC/C=C(\C)Cc2ccc3ccccc3c2)C(=O)c2ccccc2C1=O
inhibition (viral replication, inhibitor; VeroE6/TMPRSS2; 100 µM, 72 h): 39%

COCC(=O)Nc1c(I)c(C(=O)NCC(O)CO)c(I)c(C(=O)N(C)CC(O)CO)c1I (centres unmarked)
inhibition (viral replication; Vero C1008; 50 µM): 2%

COc1cc(F)cc2c1-c1ccc(F)cc1C21NC(=O)NC1=O (centres unmarked)
inhibition (viral replication, inhibitor; Vero C1008; 1 µM): 52%

CC(C)=CCc1c(O)ccc(C(=O)/C=C/c2ccc(O)cc2)c1O
inhibition (cytopathic effect, inhibitor; Vero C1008; 50 µM): 0%

Br.CN=c1nc(-c2ccc(OC)c(OC)c2)n(-c2ccc(F)cc2)s1
inhibition (viral replication, inhibitor, qPCR; Vero C1008; 50 µM, 24 h): 35.6%

CC[C@H](C)[C@@H]1NC(=O)[C@@H](C)NC(=O)[C@H](C(C)C)NC(=O)C[C@H](/C=C/c2ccccc2)OC(=O)[C@H](C(C)C)NC1=O
inhibition (viral replication, inhibitor; Calu-3; 50 µM): 3.01%

CCC(CC)COC(=O)[C@H](C)N[P@](=O)(OC[C@H]1O[C@@](C#N)(c2ccc3c(N)ncnn23)[C@H](O)[C@@H]1O)Oc1ccccc1
inhibition (viral replication; Vero; 1 nM): 14.8%

O=C(/C=C/c1ccc(O)c(O)c1/C=C/c1ccc(O)c(O)c1)O[C@H](Cc1ccc(O)c(O)c1)C(=O)O
inhibition (cytopathic effect, inhibitor; Vero C1008; 3.125 µM): 0%

CCOC(=O)c1ccc(C#Cc2ccc3c(c2)C(C)(C)CCS3)nc1
inhibition (viral replication, inhibitor; Vero C1008; 1 µM): 49.9%

Cc1cccn2c(=O)c3cc(C(=O)Nc4ccc(N(C)C)cc4)n(C)c3nc12
inhibition (viral replication; Vero; 1 nM): 2.51%

CC(C)CC(NC(=O)OCc1ccccc1)C(=O)NC(C(=O)NCC(=O)C=[N+]=[N-])C(C)C (centres unmarked)
inhibition (viral replication, inhibitor; Vero C1008; 1 µM): 95.8%

COC(=O)C[C@@H]1OO[C@@](C)(/C(C)=C/C=C/Cc2ccccc2)C[C@H]1C
inhibition (viral replication, inhibitor; Calu-3; 50 µM): 4.15%

CCC(CC)COC(=O)[C@H](C)N[P@](=O)(OC[C@H]1O[C@@](C#N)(c2ccc3c(N)ncnn23)[C@H](O)[C@@H]1O)Oc1ccccc1
inhibition (viral replication, inhibitor; Vero C1008; 0.8 µM): 20%

CC(C)=CCC[C@](C)(O)[C@H]1CC[C@]2(C)[C@@H]1CC[C@@H]1[C@@]3(C)CCC(=O)C(C)(C)[C@@H]3CC[C@]12C
inhibition (viral replication, inhibitor; Calu-3; 50 µM): 99.5%

OC[C@H]1O[C@@H](O[C@@H]2[C@@H](CO)OC(O)(CO)[C@H]2O)[C@H](O)[C@@H](O)[C@H]1O (mixture of isomers)
inhibition (viral replication; Vero C1008; 50 µM): 3%

Cc1ccc(NC(=O)c2cc3c(=O)n4cccc(C)c4nc3n2C)cc1Cl
inhibition (viral replication; Vero; 0.1 µM): 67.4%

Oc1c(Br)cc(Cl)c2cccnc12
inhibition (viral replication, inhibitor; Vero C1008; 30 µM): ~103%

CC(=O)c1cccc(NC(=O)c2cc3c(=O)n4ccccc4nc3n2C)c1
inhibition (viral replication; Vero; 10 µM): 96.4%

C[C@@H]1O[C@@H](OC[C@H]2O[C@@H](Oc3c(-c4ccc(OCCO)c(OCCO)c4)oc4cc(OCCO)cc(O)c4c3=O)[C@H](O)[C@@H](O)[C@@H]2O)[C@H](O)[C@H](O)[C@H]1O
inhibition (viral replication; Vero C1008; 50 µM): 3%

Cn1c(C(=O)Nc2ccc(Cl)cc2)cc2c(=O)n3ccccc3nc21
inhibition (viral replication; Vero; 1 µM): 74.7%

CCCc1c(C(C)C)cc(C(C)C)c(C(C)O)c1-c1ccc(F)cc1 (centres unmarked)
inhibition (viral replication, inhibitor; Vero C1008; 1 µM): 52.8%

COc1ccc(C[C@@H]2c3cc(Oc4cc(C[C@@H]5c6cc(O)c(OC)cc6CCN5C)ccc4O)c(OC)cc3CCN2C)cc1
inhibition (cytopathic effect; Vero C1008; 3.125 µM): 0%

Cn1c(C(=O)Nc2ccc3c(c2)OCCO3)cc2c(=O)n3ccccc3nc21
inhibition (viral replication; Vero; 1 µM): 74.7%

C/C=C(/C)C(=O)O[C@H]1C(C)=C[C@]23C(=O)[C@@H](C=C(CO)[C@@H](O)[C@]12O)[C@H]1[C@@H](C[C@H]3C)C1(C)C
inhibition (viral replication, inhibitor; Vero C1008; 1 µM): 47.4%

O=C(Nc1ccccc1F)c1cc2c(=O)n3ccccc3nc2n1Cc1ccccc1
inhibition (viral replication; Vero; 10 µM): 96.6%

C=C[C@@](C)(/C=C/c1ccc(O)cc1)CCC=C(C)C
inhibition (cytopathic effect; Vero C1008; 50 µM): 0%

CCc1ccc(NC(=O)c2cc3c(=O)n4ccccc4nc3n2C)cc1
inhibition (viral replication; Vero; 0.1 µM): 51.5%

CC1=C(C/C=C(\C)CC/C=C(\C)Cc2ccc(F)cc2)C(=O)c2ccccc2C1=O
inhibition (viral replication, inhibitor; VeroE6/TMPRSS2; 100 µM, 72 h): 45%
